Assay results taken from ChEMBL document CHEMBL4033714, “Discovery of BI 135585, an in vivo efficacious oxazinanone-based 11β hydroxysteroid dehydrogenase type 1 inhibitor” (Bioorg Med Chem, 2017).
In brackets after ≈: the same amount, converted by molar mass.

Experiments:
[1] = Half life in rat liver microsomes; assay type: ADME, microsome
Cytochrome P450 3A4 = Cytochrome P450 3A4 (Homo sapiens, UniProt P08684); experiment: (§1) Inhibition of recombinant CYP3A4 (unknown origin); assay type: ADME
Cytochrome P450 2D6 = Cytochrome P450 2D6 (Homo sapiens, UniProt P10635); experiment: Inhibition of CYP2D6 (unknown origin); assay type: ADME
[2] = Half life in cynomolgus monkey liver microsomes; assay type: ADME, Macaca fascicularis, microsome
[3] = Half life in human liver microsomes; assay type: ADME, microsome
CYP3A4 = CYP3A4 (Homo sapiens, UniProt P08684); experiment: as §1; assay type: ADME; conditions: recombinant CYP3A4
[4] = Mean residence time in iv dosed rat; assay type: ADME, organism-based; conditions: in vivo
[5] = Clearance in iv dosed rat; assay type: ADME, organism-based; conditions: in vivo
[6] = Aqueous solubility of the compound; assay type: physicochemical
Outline: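 Solubility measured in water, with each compound tested as amorphous material.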

[7] = Oral bioavailability in rat; assay type: ADME, organism-based; conditions: in vivo
CYP2C9 = CYP2C9 (Homo sapiens, UniProt P11712); experiment: (§2) Inhibition of CYP2C9 (unknown origin); assay type: ADME
hERG = hERG (Homo sapiens, UniProt Q12809); experiment: Inhibition of human ERG at 10 uM by patch clamp assay relative to control
[8] = Mean residence time in iv dosed cynomolgus monkey; assay type: ADME, organism-based, Macaca fascicularis; conditions: in vivo
[9] = Volume of distribution at steady state in iv dosed cynomolgus monkey; assay type: ADME, organism-based, Macaca fascicularis; conditions: in vivo, read-out: Vdss
Cynomolgus monkey = experiment: Dose normalized AUC in iv dosed cynomolgus monkey; assay type: ADME, organism-based, Macaca fascicularis; conditions: in vivo
[10] = Oral bioavailability in cynomolgus monkey; assay type: ADME, organism-based, Macaca fascicularis; conditions: in vivo
[11] = Mean residence time in po dosed cynomolgus monkey; assay type: ADME, organism-based, Macaca fascicularis; conditions: in vivo
[12] = Clearance in iv dosed cynomolgus monkey; assay type: ADME, organism-based, Macaca fascicularis; conditions: in vivo
Cytochrome P450 2C9 = Cytochrome P450 2C9 (Homo sapiens, UniProt P11712); experiment: as §2; assay type: ADME
[13] = Partition coefficient, log P of the compound; assay type: physicochemical; conditions: octanol/water
[14] = biological target: Voltage-gated inwardly rectifying potassium channel KCNH2 (Homo sapiens, UniProt Q12809); experiment: Inhibition of human ERG
[15] = aqueous medium, read-out: solubility

Cytochrome P450 3A4, sequence (P08684 whole entry): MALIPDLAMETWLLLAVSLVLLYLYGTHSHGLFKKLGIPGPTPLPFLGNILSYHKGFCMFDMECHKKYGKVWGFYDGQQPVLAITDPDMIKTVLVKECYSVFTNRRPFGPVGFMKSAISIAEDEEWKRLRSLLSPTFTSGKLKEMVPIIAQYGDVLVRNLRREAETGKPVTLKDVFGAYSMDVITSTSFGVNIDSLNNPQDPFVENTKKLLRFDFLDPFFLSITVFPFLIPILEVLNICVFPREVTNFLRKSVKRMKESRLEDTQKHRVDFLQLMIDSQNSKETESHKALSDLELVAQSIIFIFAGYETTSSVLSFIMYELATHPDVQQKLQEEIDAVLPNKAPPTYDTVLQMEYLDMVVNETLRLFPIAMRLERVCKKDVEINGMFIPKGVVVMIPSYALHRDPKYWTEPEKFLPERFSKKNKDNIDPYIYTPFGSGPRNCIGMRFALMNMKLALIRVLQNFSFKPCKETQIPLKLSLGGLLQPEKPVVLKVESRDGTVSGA
CYP3A4, sequence (P08684 whole entry): as above
Cytochrome P450 2C9, sequence (P11712 whole entry): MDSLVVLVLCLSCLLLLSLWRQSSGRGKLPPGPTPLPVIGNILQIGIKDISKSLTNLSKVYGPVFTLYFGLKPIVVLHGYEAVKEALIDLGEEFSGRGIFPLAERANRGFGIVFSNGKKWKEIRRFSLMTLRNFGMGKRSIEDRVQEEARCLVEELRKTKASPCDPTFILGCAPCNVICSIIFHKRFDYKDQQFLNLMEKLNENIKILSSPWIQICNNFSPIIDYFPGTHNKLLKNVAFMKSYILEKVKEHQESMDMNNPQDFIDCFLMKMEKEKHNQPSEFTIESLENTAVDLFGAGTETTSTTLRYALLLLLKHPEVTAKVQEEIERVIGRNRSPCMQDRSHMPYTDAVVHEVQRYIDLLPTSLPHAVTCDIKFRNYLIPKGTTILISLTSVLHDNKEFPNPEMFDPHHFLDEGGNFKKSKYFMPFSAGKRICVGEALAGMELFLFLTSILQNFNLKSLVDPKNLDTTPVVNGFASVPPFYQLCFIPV
CYP2C9, sequence (P11712 whole entry): as above
hERG, sequence (Q12809 whole entry): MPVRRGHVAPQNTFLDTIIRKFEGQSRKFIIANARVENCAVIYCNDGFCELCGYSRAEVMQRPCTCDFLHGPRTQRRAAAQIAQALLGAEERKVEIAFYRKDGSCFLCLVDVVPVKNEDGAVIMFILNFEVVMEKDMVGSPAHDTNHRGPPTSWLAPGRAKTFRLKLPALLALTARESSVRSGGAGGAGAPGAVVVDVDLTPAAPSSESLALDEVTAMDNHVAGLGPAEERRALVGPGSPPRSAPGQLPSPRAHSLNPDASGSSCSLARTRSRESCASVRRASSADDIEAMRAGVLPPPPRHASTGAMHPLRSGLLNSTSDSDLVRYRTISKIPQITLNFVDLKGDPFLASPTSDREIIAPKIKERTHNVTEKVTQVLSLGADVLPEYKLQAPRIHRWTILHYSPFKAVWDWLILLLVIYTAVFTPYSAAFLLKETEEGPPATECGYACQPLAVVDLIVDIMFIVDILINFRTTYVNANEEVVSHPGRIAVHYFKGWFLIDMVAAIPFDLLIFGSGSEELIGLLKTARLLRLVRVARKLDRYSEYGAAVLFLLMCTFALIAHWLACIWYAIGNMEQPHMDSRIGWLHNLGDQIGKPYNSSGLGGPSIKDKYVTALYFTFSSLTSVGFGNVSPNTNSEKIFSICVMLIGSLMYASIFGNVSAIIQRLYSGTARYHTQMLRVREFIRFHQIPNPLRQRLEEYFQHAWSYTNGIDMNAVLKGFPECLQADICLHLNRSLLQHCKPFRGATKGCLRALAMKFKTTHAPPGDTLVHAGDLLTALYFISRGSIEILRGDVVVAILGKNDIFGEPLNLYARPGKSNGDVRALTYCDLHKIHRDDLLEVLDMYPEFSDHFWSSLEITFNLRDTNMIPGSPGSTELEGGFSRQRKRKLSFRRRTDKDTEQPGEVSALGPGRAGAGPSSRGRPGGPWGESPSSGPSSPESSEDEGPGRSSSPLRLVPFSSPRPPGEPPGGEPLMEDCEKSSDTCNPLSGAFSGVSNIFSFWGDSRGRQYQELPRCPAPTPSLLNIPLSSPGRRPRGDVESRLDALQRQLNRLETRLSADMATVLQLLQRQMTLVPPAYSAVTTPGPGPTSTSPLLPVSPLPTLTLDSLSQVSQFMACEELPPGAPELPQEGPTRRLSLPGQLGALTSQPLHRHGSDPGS
Cytochrome P450 2D6, sequence (P10635 whole entry): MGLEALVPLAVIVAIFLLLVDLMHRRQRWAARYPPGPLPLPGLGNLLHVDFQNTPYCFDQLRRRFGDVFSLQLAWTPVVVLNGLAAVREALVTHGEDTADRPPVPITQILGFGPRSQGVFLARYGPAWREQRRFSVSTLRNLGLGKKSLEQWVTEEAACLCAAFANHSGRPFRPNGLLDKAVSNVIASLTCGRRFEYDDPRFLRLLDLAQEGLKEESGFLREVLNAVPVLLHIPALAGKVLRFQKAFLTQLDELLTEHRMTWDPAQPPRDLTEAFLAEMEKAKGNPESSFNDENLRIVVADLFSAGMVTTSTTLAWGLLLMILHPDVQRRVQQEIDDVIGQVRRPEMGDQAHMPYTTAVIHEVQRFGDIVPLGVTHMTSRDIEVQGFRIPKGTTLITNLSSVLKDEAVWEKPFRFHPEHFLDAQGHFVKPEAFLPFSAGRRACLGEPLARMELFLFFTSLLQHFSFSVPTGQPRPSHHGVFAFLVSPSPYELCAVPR
Voltage-gated inwardly rectifying potassium channel KCNH2, sequence (Q12809 whole entry): as the sequence (Q12809 whole entry) above

Compound	half-life [1] [min]	IC50 (Cytochrome P450 3A4) [µM]	IC50 (Cytochrome P450 2D6) [µM]	half-life [2] [min]	half-life [3] [min]	also measured
C[C@@H](c1ccc(Br)cc1)N1CC[C@](CC(C)(C)O)(c2ccc(F)cc2)OC1=O	53	3.5				
C[C@@H](c1ccc(OC(F)F)cc1)N1CC[C@](CC(C)(C)O)(c2ccc(F)cc2)OC1=O	> 60	6.6				
C[C@@H](c1ccc(OC(F)F)cc1)N1CC[C@](CCC(N)=O)(c2ccccc2)OC1=O	50.6	> 30			> 90	MRT [4]: 33 min; clearance [5]: 91 mL/min/kg; solubility [6, 15]: 1500 µg/mL (≈ 3580 µM); bioavailability [7]: 51%
COc1ccc([C@H](C)N2CC[C@](CCC(N)=O)(c3ccc(F)cc3)OC2=O)cc1	9					
C[C@@H](c1ccc(-c2ccncc2)cc1)N1CC[C@](CCCO)(c2ccccc2)OC1=O		1.8				
C[C@@H](c1ccc(Br)cc1)N1CC[C@](CCO)(c2ccc(F)cc2)OC1=O	25	> 30				
C[C@@H](c1ccc(Br)cc1)N1CC[C@](CCCNS(C)(=O)=O)(c2ccc(F)cc2)OC1=O	11.4					
C[C@@H](c1ccc(-c2ccc(F)cc2F)cc1)N1CC[C@](CCO)(c2ccc(F)cc2)OC1=O						logP [13]: 4.2; solubility ([6]; buffer, BLD = below limit of detection): Bld
C[C@@H](c1ccc(OC(F)(F)F)cc1)N1CC[C@](CCC(N)=O)(c2ccc(F)cc2)OC1=O	> 60					
COc1ccc(-c2ccc([C@H](C)N3CC[C@](CCCO)(c4ccccc4)OC3=O)cc2)cn1		> 30				
C[C@@H](c1ccc(-c2cncc(F)c2)cc1)N1CC[C@](CCCO)(c2ccccc2)OC1=O		11				
Cc1ccc([C@H](C)N2CC[C@](CCC(N)=O)(c3ccc(F)cc3)OC2=O)cc1	7.1					
C[C@@H](c1ccc(Br)cc1)N1CC[C@](CCC(N)=O)(c2ccc(F)cc2)OC1=O	36.1	> 30			> 90	MRT [4]: 72 min; IC50 [14]: 6.3 µM; clearance [5]: 49 mL/min/kg; solubility [6, 15]: 300 µg/mL (≈ 668 µM); bioavailability [7]: 42%
C[C@@H](c1ccc(Br)cc1)N1CC[C@](CC(C)(C)C#N)(c2ccc(F)cc2)OC1=O	20.3					
C[C@@H](c1ccc(-c2cccnc2)cc1)N1CC[C@](CCCO)(c2ccccc2)OC1=O		2.1				
C[C@@H](c1ccc(OC(F)F)cc1)N1CC[C@](CCC(N)=O)(c2ccc(F)cc2)OC1=O	> 60	27			> 90	MRT [4]: 50.4 min; IC50 [14]: 5.3 µM; clearance [5]: 67 mL/min/kg; solubility [6, 15]: 460 µg/mL (≈ 1050 µM); bioavailability [7]: 77%
Cc1cc(-c2ccc([C@H](C)N3CC[C@](CCCO)(c4ccccc4)OC3=O)cc2)cc(C)n1	13	> 30				
C[C@@H](c1ccc(-c2ccc(=O)n(C)c2)cc1)N1CC[C@](CCCO)(c2ccccc2)OC1=O		10.5				

Further lines, with some results ahead:

half-life [1] [min]	IC50 (Cytochrome P450 3A4) [µM]	IC50 (Cytochrome P450 2D6) [µM]	half-life [2] [min]	half-life [3] [min]	Compound	also measured
> 45		> 50	38	> 45	Cc1cc(-c2ccc([C@H](C)N3CC[C@](CC(C)(C)O)(c4ccccc4)OC3=O)cc2)cc(C)n1	IC50 (CYP3A4): > 50 µM
> 45		> 50	> 45	> 90	C[C@@H](c1ccc(-c2ccc(C(N)=O)cn2)cc1)N1CC[C@](CC(C)(C)O)(c2ccccc2)OC1=O	IC50 (CYP2C9): > 50 µM; bioavailability [7]: 15%; IC50 (CYP3A4): > 50 µM
> 45		> 50	> 45	> 90	Cc1ccc(-c2ccc([C@H](C)N3CC[C@](CC(C)(C)O)(c4ccccc4)OC3=O)cc2)nn1	inhibition at 10 µM (hERG): < 10%; MRT [8]: 288 min; Vd [9]: 1.5 L/kg; IC50 (CYP2C9): > 50 µM; AUC/dose (Cynomolgus monkey): 3330 nM·h; bioavailability [10]: 70%; MRT [11]: 318 min; clearance [12]: 5.2 mL/min/kg; IC50 (CYP3A4): > 50 µM
> 90	> 50	> 50	> 45	> 90	C[C@@H](c1ccc(-c2ccc(=O)n(C)n2)cc1)N1CC[C@](CC(C)(C)O)(c2ccccc2)OC1=O	inhibition at 10 µM (hERG): 50%; IC50 (Cytochrome P450 2C9): > 50 µM
		> 50			COc1ccc(-c2ccc([C@H](C)N3CC[C@](CC(C)(C)O)(c4ccccc4)OC3=O)cc2)cn1	
> 90	10	> 50	> 45	> 90	C[C@@H](c1ccc(-c2ccc3ncnn3c2)cc1)N1CC[C@](CC(C)(C)O)(c2ccccc2)OC1=O	IC50 (Cytochrome P450 2C9): > 50 µM
> 90		> 50	> 90	> 90	C[C@@H](c1ccc(-c2ccc(=O)n(C)c2)cc1)N1CC[C@](CC(C)(C)O)(c2ccccc2)OC1=O	inhibition at 10 µM (hERG): < 10%; MRT [8]: 162 min; Vd [9]: 1.7 L/kg; AUC/dose (Cynomolgus monkey): 1770 nM·h; bioavailability [10]: 39%; MRT [11]: 288 min; clearance [12]: 11 mL/min/kg
> 90		> 50	> 90	> 90	C[C@@H](c1ccc(-c2ccc(C#N)cn2)cc1)N1CC[C@](CC(C)(C)O)(c2ccccc2)OC1=O	
	23				C[C@@H](c1ccc(-c2ccccn2)cc1)N1CC[C@](CCCO)(c2ccccc2)OC1=O	
16	> 50	> 50	38	> 90	Cc1cnc(-c2ccc([C@H](C)N3CC[C@](CC(C)(C)O)(c4ccccc4)OC3=O)cc2)cn1	IC50 (Cytochrome P450 2C9): 33 µM
> 60	10			> 90	C[C@@H](c1ccc(OC(F)F)cc1)N1CC[C@](CC(C)(C)O)(c2ccccc2)OC1=O	MRT [4]: 50.4 min; clearance [5]: 23 mL/min/kg; solubility [6, 15]: 260 µg/mL (≈ 620 µM); bioavailability [7]: 57%
> 90		> 50	> 90	> 90	Cc1ncc(-c2ccc([C@H](C)N3CC[C@](CC(C)(C)O)(c4ccccc4)OC3=O)cc2)cn1	inhibition at 10 µM (hERG): 12%; MRT [8]: 210 min; Vd [9]: 1.7 L/kg; IC50 (CYP2C9): > 50 µM; AUC/dose (Cynomolgus monkey): 2070 nM·h; bioavailability [10]: 96%; MRT [11]: 288 min; clearance [12]: 8.1 mL/min/kg; IC50 (CYP3A4): > 50 µM
> 45		> 50	> 45	> 45	C[C@@H](c1ccc(-c2ccc(F)cn2)cc1)N1CC[C@](CC(C)(C)O)(c2ccccc2)OC1=O	
